From ChEMBL document CHEMBL1821622, “Thiazole- and imidazole-containing peptidomimetic inhibitors of protein farnesyltransferase” (Bioorg Med Chem Lett, 2011)
Blank lines part the entries; values can stand above or below the molecule they belong to. Calls of active or inactive are those of the source. The calls are words filed in the database; no cut-off is given here.

Tests used:
[1] = (§1) Inhibition of cell proliferation in RASMC cells after 72 hrs by Coulter Counter method; type: functional, cell-based, Rattus norvegicus
How it was run: (§2)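 Rat aortic SMCs were seeded at 2 × 10^5 cells per 35 mm dish in DMEM with 10% FCS. Cells were counted after trypsinization. DMSO was at most 0.5% final. IC50 came from linear regression of log concentration vs logit.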

[2] = system: RASMC; assay: Inhibition of rat Ftase in RASMC cells assessed as reduction in Ras prenylation at 2 uM after 72 hrs by Western blot analysis; type: cell-based
How it was run: (§3)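 Rat SMCs were seeded at 4 × 10^5 per 60 mm dish and taken through the same serum arrest and restimulation as the proliferation assay, with 72 h exposure. Cells were lysed for 30 min on ice in Tris pH 7.5/NaCl/NP-40 buffer with inhibitors and cleared at 15,000g. Protein was measured by BCA. Lysates were run on reducing SDS-PAGE and immunoblotted with anti-Ras (RAS10) using ECL. The slower band is unprenylated Ras; the faster band is prenylated Ras.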

[3] = (§4) Inhibition of rat recombinant FTase using Dansyl-Gly-Cys-Val-Leu-Ser-OH peptide and farnesyl-pyrophosphate substrates measured every 15 seconds for 5 mins by fluorescent assay
[4] = system: RASMC; assay: as §1; type: functional, cell-based; conditions: Rattus norvegicus; how it was run: as §2
[5] = species on record: Rattus norvegicus; assay: as §4
[6] = system: RASMC; assay: Inhibition of rat Ftase in RASMC cells assessed as reduction of Ras prenylation at 50 to 100 uM after 72 hrs by Western blot analysis relative to control; type: cell-based; how it was run: as §3
[7] = Rattus norvegicus, RASMC, 72 h, read-out: IC50

IC50 ([3]; read-out: IC50): 122 nM
SMILES: CSCC[C@H](NC(=O)c1ccc(NC(=O)Cc2c[nH]c(S)n2)cc1-c1ccccc1C)C(=O)O

IC50 [3]: Not Active
SMILES: CSCC[C@H](NC(=O)c1ccc(NC(=O)Cc2csc(SC)n2)cc1-c1ccccc1C)C(=O)O

IC50 ([3]; read-out: IC50): 415 nM
SMILES: CSCC[C@H](NC(=O)c1ccc(NC(=O)CCc2csc(SC)n2)cc1-c1ccccc1C)C(=O)O

IC50 ([3]; read-out: IC50): 390 nM
SMILES: CSCC[C@H](NC(=O)c1ccc(NC(=O)CCc2csc(N)n2)cc1-c1ccccc1C)C(=O)O

IC50 ([3]; read-out: IC50): 49 nM | inhibition [5]: Dose-dependent effect
SMILES: CSCC[C@H](NC(=O)c1ccc(NC(=O)Cc2csc(N)n2)cc1-c1ccccc1C)C(=O)O
inhibition [4]: Dose-dependent effect | inhibition [6]: Dose-dependent effect

IC50 ([3]; read-out: IC50): 538 nM
SMILES: CSCC[C@H](NC(=O)c1ccc(NC(=O)Cc2csc(S)n2)cc1-c1ccccc1C)C(=O)O

IC50 ([3]; read-out: IC50): 526 nM
SMILES: CSCC[C@H](NC(=O)c1ccc(NC(=O)CCc2csc(S)n2)cc1-c1ccccc1C)C(=O)O

IC50 [3]: Not Active
SMILES: CSCC[C@H](NC(=O)c1ccc(NC(=O)CCc2c[nH]c(S)n2)cc1-c1ccccc1C)C(=O)O

The next lines start with the molecule.

SMILES: CSCC[C@H](NC(=O)c1ccc(NC(=O)Cc2csc(N)n2)cc1-c1ccccc1C)C(=O)OC(C)C
IC50 [1, 7]: 107000 nM

SMILES: CSCC[C@H](NC(=O)c1ccc(NC(=O)Cc2csc(SC)n2)cc1-c1ccccc1C)C(=O)OC(C)C
IC50 ([1]; rasmc): Not Active

SMILES: CCC(C)(C)C(=O)O[C@H]1C[C@@H](C)C=C2C=C[C@H](C)[C@H](CC[C@@H]3C[C@@H](O)CC(=O)O3)[C@H]21
inhibition [2]: Active

SMILES: CSCC[C@H](NC(=O)c1ccc(NC(=O)CCc2c[nH]c(S)n2)cc1-c1ccccc1C)C(=O)OC(C)C
IC50 [1, 7]: 34000 nM

SMILES: CSCC[C@H](NC(=O)c1ccc(NC[C@@H](N)CS)cc1-c1ccccc1)C(=O)O
IC50 ([3]; read-out: IC50): 9 nM

SMILES: CSCC[C@H](NC(=O)c1ccc(NC(=O)CCc2csc(SC)n2)cc1-c1ccccc1C)C(=O)OC(C)C
IC50 ([1]; rasmc): Not Active

SMILES: CSCC[C@H](NC(=O)c1ccc(NC(=O)CCc2csc(S)n2)cc1-c1ccccc1C)C(=O)OC(C)C
IC50 [1, 7]: 25000 nM

SMILES: CSCC[C@H](NC(=O)c1ccc(NC(=O)Cc2c[nH]c(S)n2)cc1-c1ccccc1C)C(=O)OC(C)C
IC50 [1, 7]: 226000 nM

SMILES: CSCC[C@H](NC(=O)c1ccc(NC(=O)Cc2csc(S)n2)cc1-c1ccccc1C)C(=O)OC(C)C
IC50 [1, 7]: 21000 nM

SMILES: CSCC[C@H](NC(=O)c1ccc(NC(=O)CCc2csc(N)n2)cc1-c1ccccc1C)C(=O)OC(C)C
IC50 ([1]; rasmc): Not Active
